Measurements published in ChEMBL document CHEMBL5512642, “Novel triterpenoid pyrones, phthalimides and phthalates are selectively cytotoxic in CCRF-CEM cancer cells - Synthesis, potency, and mitochondrial mechanism of action” (Eur J Med Chem, 2024).
Calls of active or inactive are those of the source. No cut-off for these calls is given here.

Assays:
[1] = system: CCRF-CEM; test: Cytotoxicity against human CCRF-CEM cells assessed as reduction in cell viability incubated for 72 hrs by MTS assay; format: functional, cell-based
[2] = system: CEM-DNR; test: Cytotoxicity against human CEM-DNR cells assessed as reduction in cell viability incubated for 72 hrs by MTS assay; format: functional, cell-based
[3] = system: K562; test: Cytotoxicity against human K562 cells assessed as reduction in cell viability incubated for 72 hrs by MTS assay; format: functional, cell-based; details: K562, 72 h
[4] = Cytotoxicity against human K562-Tax cells assessed as reduction in cell viability incubated for 72 hrs by MTS assay; format: functional, cell-based
[5] = system: A549; test: Cytotoxicity against human A549 cells assessed as reduction in cell viability incubated for 72 hrs by MTS assay; format: functional, cell-based; details: A549, 72 h
[6] = system: HCT-116; test: Cytotoxicity against human HCT-116 cells assessed as reduction in cell viability incubated for 72 hrs by MTS assay; format: functional, cell-based; details: HCT-116, 72 h
[7] = system: HCT 116 TP53(-/-); test: Cytotoxicity against human HCT116-p53-null cells assessed as reduction in cell viability incubated for 72 hrs by MTS assay; format: functional, cell-based
[8] = system: U2OS; test: Cytotoxicity against human U2OS cells assessed as reduction in cell viability incubated for 72 hrs by MTS assay; format: functional, cell-based
[9] = Cytotoxicity against human BJ cells assessed as reduction in cell viability incubated for 72 hrs by MTS assay; format: toxicity, cell-based
[10] = Cytotoxicity against human MRC5 cells assessed as reduction in cell viability incubated for 72 hrs by MTS assay; format: toxicity, cell-based
[11] = Stability in human plasma assessed as compound remaining measured 15 mins by RF-MS analysis; format: ADME, cell-free; details: read-out: Stability
Summary of the method: (§1)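 Compounds incubated in human plasma in vitro for up to 2 h. Percent remaining sampled at 15, 30, 60 and 120 min. Run in triplicate.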

[12] = Stability in human plasma assessed as compound remaining measured 30 mins by RF-MS analysis; format: ADME, cell-free; details: read-out: Stability; summary of the method: as §1
[13] = Stability in human plasma assessed as compound remaining measured 60 mins by RF-MS analysis; format: ADME, cell-free; details: read-out: Stability; summary of the method: as §1
[14] = Stability in human plasma assessed as compound remaining measured 120 mins by RF-MS analysis; format: ADME, cell-free; details: read-out: Stability; summary of the method: as §1
[15] = Plasma protein binding in human assessed as fraction bound at 10 uM by rapid equilibrium dialysis based RF-MS analysis; format: ADME, cell-free; details: read-out: PPB (converted)
Summary of the method: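 Human plasma protein binding measured by equilibrium dialysis and reported as percent fraction bound. Run in triplicate.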

[16] = Apparent permeability of the compound in MDCK-MDR1 cells at 10 uM incubated for 1 hr by RF-MS analysis; format: ADME, cell-based, Canis lupus familiaris; details: dog
Summary of the method: (§2)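 Caco-2 and MDCK-MDR1 monolayers; transport measured in both directions, apical→basolateral and basolateral→apical. Efflux ratio taken from the two directions; ER > 2 counted as active efflux. Compound recovery reported. Cell-based permeability runs done in duplicate.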

[17] = Apparent permeability of the compound across apical to basolateral side in MDCK-MDR1 cells assessed as compound recovery at 10 uM incubated for 1 hr by RF-MS analysis; format: ADME, cell-based, Canis lupus familiaris; details: dog, read-out: Activity; summary of the method: as §2
[18] = Metabolic stability in human liver microsomes assessed as compound remaining at measured at 15 mins in presence of NADPH by RF-MS analysis; format: ADME, Microsome; details: read-out: Stability
Summary of the method: (§3)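 Human liver microsomes with NADPH cofactor to assess phase I oxidation. Compound remaining sampled at 15, 30 and 60 min; intrinsic clearance derived and categorized. Run in triplicate.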

[19] = Metabolic stability in human liver microsomes assessed as compound remaining at measured at 60 mins in presence of NADPH by RF-MS analysis; format: ADME, Microsome; details: read-out: Stability; summary of the method: as §3
[20] = Apparent permeability of the compound in human Caco-2 cells; format: ADME, cell-based; summary of the method: as §2
[21] = Apparent permeability of the compound across apical to basolateral side in human Caco-2 cells assessed as compound recovery; format: ADME, cell-based; details: read-out: Activity; summary of the method: as §2
[22] = system: CCRF-CEM; test: Induction of apoptosis in human CCRF-CEM cells assessed as viable cells at 1 time IC50 incubated for 24 hrs by Annexin V and propidium iodide staining based flow cytometry analysis (reference value: 98%); format: functional
[23] = system: CCRF-CEM; test: Induction of apoptosis in human CCRF-CEM cells assessed as early apoptotic cells at 1 time IC50 incubated for 24 hrs by Annexin V and propidium iodide staining based flow cytometry analysis (reference value: 1.4%); format: functional
[24] = system: CCRF-CEM; test: Induction of apoptosis in human CCRF-CEM cells assessed as late apoptotic cells at 1 time IC50 incubated for 24 hrs by Annexin V and propidium iodide staining based flow cytometry analysis (reference value: 0.5%); format: functional
[25] = system: CCRF-CEM; test: Induction of apoptosis in human CCRF-CEM cells assessed as necrotic cells at 1 time IC50 incubated for 24 hrs by Annexin V and propidium iodide staining based flow cytometry analysis (reference value: 0.1%); format: functional
[26] = system: CCRF-CEM; test: Induction of apoptosis in human CCRF-CEM cells assessed as viable cells at 5 time IC50 incubated for 24 hrs by Annexin V and propidium iodide staining based flow cytometry analysis (reference value: 98%); format: functional
[27] = system: CCRF-CEM; test: Induction of apoptosis in human CCRF-CEM cells assessed as early apoptotic cells at 5 time IC50 incubated for 24 hrs by Annexin V and propidium iodide staining based flow cytometry analysis (reference value: 1.4%); format: functional
[28] = system: CCRF-CEM; test: Induction of apoptosis in human CCRF-CEM cells assessed as late apoptotic cells at 5 time IC50 incubated for 24 hrs by Annexin V and propidium iodide staining based flow cytometry analysis (reference value: 0.5%); format: functional
[29] = system: CCRF-CEM; test: Induction of apoptosis in human CCRF-CEM cells assessed as necrotic cells at 5 time IC50 incubated for 24 hrs by Annexin V and propidium iodide staining based flow cytometry analysis (reference value: 0.; format: functional
[30] = system: CCRF-CEM; test: Antimitotic activity against human CCRF-CEM cells assessed as decrease in cell division at 5 times of IC50; format: functional, cell-based
Summary of the method: (§4)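 Mitotic fraction scored with the pH3 Ser10 marker and DNA synthesis with BrdU incorporation. For transcription, cells received a short BrU pulse after the 24 h pre-incubation. Read by flow cytometry against untreated cells.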

[31] = system: CCRF-CEM; test: Antiproliferative activity against human CCRF-CEM cells assessed as reduction cell population at 1 time of IC50 by BrdU incorporation assay; format: functional, cell-based; summary of the method: as §4
[32] = system: CCRF-CEM; test: Induction of apoptosis in human CCRF-CEM cells assessed as reduction in caspase-3 expression at 5 time of IC50 incubated for 24 hrs by Western blot analysis; format: functional, cell-based
Summary of the method: (§5)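 Lysate 20 µg protein per lane on SDS-PAGE, transferred to nitrocellulose, blocked in 5% BSA/TBS-Tween. Probed overnight at 4 °C with anti-caspase-3, Bcl-2, Bcl-XL, β-actin, then HRP secondary 1 h. ECL chemiluminescence detection.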

[33] = system: CCRF-CEM; test: Induction of apoptosis in human CCRF-CEM cells assessed as reduction in Bcl-2 expression at 5 time of IC50 incubated for 24 hrs by Western blot analysis; format: functional, cell-based; summary of the method: as §5
[34] = system: CCRF-CEM; test: Induction of apoptosis in human CCRF-CEM cells assessed as reduction in Bcl-XL expression at 5 time of IC50 incubated for 24 hrs by Western blot analysis; format: functional, cell-based; summary of the method: as §5
[35] = system: CCRF-CEM; test: Antiproliferative activity against human CCRF-CEM cells assessed as inhibition of RNA synthesis at 5 time of IC50 by BrdU incorporation assay; format: functional, cell-based; details: in the assay text read “BrU incorporation assay” for “BrdU incorporation assay”; summary of the method: as §4
[36] = system: CCRF-CEM; test: Antiproliferative activity against human CCRF-CEM cells assessed as reduction BruD positive cell at 1 time of IC50 by BrdU incorporation assay; format: functional, cell-based; summary of the method: as §4
[37] = system: CCRF-CEM; test: Antiproliferative activity against human CCRF-CEM cells assessed as reduction BruD positive cell at 5 time of IC50 by BrdU incorporation assay; format: functional, cell-based; summary of the method: as §4
[38] = system: CCRF-CEM; test: Induction of mitochondrial membrane potential loss in human CCRF-CEM cells assessed as cells with depolarized mitochondria (P2 gate) by measuring green fluorescence intensity at 1 time IC50 incubated for 24 hrs by JC-1 staining based flow cytometry (reference value: 2.1%)
[39] = system: CCRF-CEM; test: Induction of mitochondrial membrane potential loss in human CCRF-CEM cells assessed as cells with depolarized mitochondria (P2 gate) by measuring green fluorescence intensity at 5 time IC50 incubated for 24 hrs by JC-1 staining based flow cytometry (reference value: 2.1%)

CC(C)[C@@H]1CC[C@]2(C(=O)O)CC[C@]3(C)[C@H](CC[C@@H]4[C@@]5(C)Cc6c(C(F)(F)F)cc(=O)oc6C(C)(C)[C@@H]5CC[C@]43C)[C@@H]12
IC50 [1]: 3.5 µM
IC50 [2]: 4.9 µM
IC50 [3]: 23 µM
IC50 [4]: 17 µM
IC50 [5]: 11 µM
IC50 [6]: 10 µM
IC50 [7]: 18 µM
IC50 [8]: 19 µM
IC50 at 72 h [9]: > 50 µM
IC50 at 72 h [10]: 27 µM
remaining at 0.25 h [11]: 98.4%
remaining at 0.5 h [12]: 97.7%
remaining at 1 h [13]: 97.5%
remaining at 2 h [14]: 94.2%
fraction unbound at 10 µM [15]: 0.056
Papp at 1 h, 10 µM [16]: 2.7 nm/s
recovery at 1 h, 10 µM [17]: 64.8%
remaining at 0.25 h [18]: 106%
remaining at 1 h [19]: 82%
Papp [20]: 1.5 nm/s
recovery [21]: 105%
Activity [22]: 92.4%
Activity [23]: 4.8%
Activity [24]: 2.8%
Activity [25]: 0%
Activity [26]: 69.9%
Activity [27]: 14.3%
Activity [28]: 15.8%
Activity [29]: 0%
Activity [30]: Active
Activity [31]: inactive
Activity [32]: Active
Activity [33]: Active
Activity [34]: Active
Activity [35]: Active
Activity [36]: inactive
Activity [37]: Active
Activity [38]: 4%
Activity [39]: 28.6%
